# Screening data: PubChem BioAssay, several laboratories
# A selection: hits, their analogues and other compounds. The true share with any hit is near 1.8%.
# Mot1-301 SUMO = blocks SUMOylation pathway, rescuing yeast Mot1-301 growth; S. cerevisiae Mot1-301 growth rescue, ATP luminescence, 38.5C; percent above DMSO median, 100 means doubled; growth rescue, % at 18.8 µM; hit rate 1% among 320,000;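 active = every valid replicate shows activation above 250% relative to neutral control wells; inactive = the rest, any valid replicate at or below 250%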;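 also: OY570 slx delta 5 strain wells were the positive control but not used for scaling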
# Cneo AK release = causes C. neoformans cell lysis; adenylate kinase release luminescence, 4 h; normalised: neutral wells 0, clomiphene wells 100; lysis activity, % at 15 µM; hit rate 0.2% among 360,000;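 active = mean lysis activity across replicates of at least 80%, whatever share of replicates individually reach that level; inactive = mean lysis activity below 80%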
#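 read-out = cell lysis signal | test system = log-phase Cryptococcus neoformans yeast cells | input = cells at 5 × 10^6 per mL | medium = fresh YPD growth medium | signal = luminescent adenylate kinase detection reagent | timing = 4 h at 37 °C static, read 1 h later | dosing = single dose | controls = Clomiphene as positive lysis control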
# C2C12 statin = suppressors of simvastatin-induced myotoxicity in C2C12 myotubes; hit rate 0.78% among 330,000; rescue of ATP level, % at 7.49 µM; ATP luminescence, 48 h; scaled: DMSO 0, geranylgeraniol control 100; AID 602340;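 active = mean ATP rescue above about 67%, or every replicate alone reaching that limit, limit read from the data, passing the limit was not always enough; inconclusive = no clear call, values can overlap the other calls; inactive = mean under the limit and some replicate under it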;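 also: myotubes were challenged with 10 µM simvastatin during compound exposure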
# Efflux pump mplx = blocks antifungal efflux pumps in multiplex yeast assay | inhibition, % at 10 µM | hit rate 0.44% among 330,000 | S. cerevisiae Candida pump triplex, Nile Red efflux | AID 485275;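 active = plate passing quality check with inhibition over a set limit, or well fluorescence over plate mean plus 4 SD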;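 also: Nile Red retained in pooled yeast measured as flow cytometry median fluorescence; 0% = buffer negative control and 100% = Enniatin B positive control; higher means more Nile Red kept so more efflux inhibition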
# Numbers without * were called inactive; ? = inconclusive; nt = not tested or not shown.
SMILES,Mot1-301 SUMO,Cneo AK release,C2C12 statin,Efflux pump mplx
COc1ccc(C(=O)CCN2CCN(c3ccccc3F)CC2)cc1,616*,nt,nt,0
C/C(=N\NC(=O)C(O)c1ccccc1)c1cccnc1 (stereo not given),2,-4,-2,0
COc1ccc(-n2c(SCC(=O)N3CCCCC3)nc(O)cc2=O)cc1,-13,0,120*,0
COCC(C)NC(=O)C1CCN(S(=O)(=O)c2ccc3ccccc3c2)CC1 (stereo not given),-3,nt,nt,0
C[C@@H]1CN([C@H](C)CO)C(=O)c2cc(NC(=O)C3CC3)ccc2O[C@H]1CN(C)CC1CCCCC1,nt,1,-32,nt
CCOc1cc(CNCc2ccncc2)cc(Br)c1OCc1ccccc1F,29,2,112*,0
CC(C(=O)NCc1ccccc1)N1C(=O)C2CC=C(Cl)CC2C1=O (stereo not given),-1,1,-3,0
O=C(NCc1ccccc1)C1=C[C@H](c2ccccc2)C[C@H](OCc2ccc(CO)cc2)O1,-4,0,-4,0
COc1ccc(CNCC(=O)Nc2cc(C)nn2-c2nc(C)cc(C)n2)cc1OC,63,nt,nt,0
CC1(Cc2ccc3c(c2)OCO3)C(=O)Nc2c(Cl)ccc(Cl)c21 (stereo not given),nt,-3,88*,nt
CCOc1ccc(CCNc2nc3ccccc3n3cnnc23)cc1OCC,2,0,-4,0
Cc1ccc(C(C(=O)NC2CCCC2)N(Cc2cccs2)C(=O)CNC(=O)c2cccs2)o1 (stereo not given),-3,2,136*,0
CC(=O)Nc1ccc2nc(NC(=O)c3ccc([N+](=O)[O-])o3)sc2c1,71,0,114*,0
O=C(Cc1cccs1)Nc1nnc(Cc2ccccc2)s1,-5,-2,121*,0
COC(=O)c1ccccc1Sc1c(/C=N/OC(=O)c2ccccc2)c(C(F)(F)F)nn1C,9,nt,nt,0
CC(C(=O)NC(=O)NCc1ccccc1)N1C(=O)c2ccccc2C1=O (stereo not given),-5,-4,96*,0
CC(=O)Nc1ccc(OCC(=O)c2ccc(C)cc2C)cc1,3,0,10,0
O=C(CN1CCN(c2ccccn2)CC1)NCCc1ccccc1,11,2,111*,0
Cc1cc(C)nc(N2CCCC(C(=O)NCc3cccs3)C2)n1 (stereo not given),26,3,127*,0
NS(=O)(=O)OCC(Cc1ccccc1)N1C(=O)c2ccccc2C1=O (stereo not given),2,3,111*,0
CCc1csc(N2[C@H](C#N)[C@@H](c3ccc(C4=CCCC4)cc3)[C@@H]2CO)n1,nt,-1,6,nt
CN(C(=O)CSc1nc(-c2ccccc2)cn1N)C(c1ccccc1)c1ccccc1,-15,1,78*,0
CC1CN/C(=C\C(=O)c2ccccc2)C(=O)N1 (stereo not given),-4,2,117*,0
CCc1nnc2n1N=C(c1ccccc1)CS2,-41,-3,9,0
Cc1cc(NC(=O)CSc2ccc3nnc(CCNS(=O)(=O)c4ccccc4)n3n2)no1,-16,-2,86*,0
SMILES,Mot1-301 SUMO,Cneo AK release,C2C12 statin,Efflux pump mplx
Cc1ccccc1S(=O)(=O)N[C@H]1CC[C@H](CCNS(=O)(=O)c2cccc(F)c2)O[C@H]1CO,nt,93*,2,nt
CCCNC(=O)N1C[C@@H](O)COC[C@@H]2O[C@@H](CC(=O)N3CCN(C)CC3)CC[C@H]21,nt,59,-15,nt
C[C@@H]1CN([C@H](C)CO)C(=O)Cc2cc(NS(=O)(=O)c3ccc(F)cc3)ccc2O[C@H]1CN(C)CC1CCCCC1,nt,44,108*,nt
CC(C)C[C@@]12C(=O)N(c3cccc(Cl)c3)C(=O)N1[C@H](c1ccc(Br)cc1)[C@@H]1C(=O)N(C(C)(C)C)C(=O)[C@@H]12,-15,0,98*,0
CCOc1cc2[nH]c(=S)n(CCOC)c(=O)c2cc1OCC,-8,-2,111*,0
CC(C)(C)SCCNC(=O)c1ccc(Cl)c([N+](=O)[O-])c1,6,nt,nt,0
CNC(=O)c1ccccc1NC(=O)c1ccco1,16,1,11,0
C/C=C/c1cnc2c(c1)C(=O)N([C@@H](C)CO)C[C@H](C)[C@@H](CN(C)C(=O)C1CCCCC1)O2,nt,0,10,nt
O=C(COC(=O)c1cccs1)NCc1ccccc1,nt,-1,5,0
COc1cc(/C=C/C(=O)N2CCCc3ccccc32)cc(OC)c1OC,14,1,-2,0
